Bioassay records (PubChem)
In the library only some 2.4% were active in any assay of this set; here they are far more common.
LMPTP block: blocks human LMPTP phosphatase; P24666; recombinant LMPTP-A, OMFP fluorogenic substrate, fluorescence intensity; inhibition, % at 20 µM; 360,000 compounds, 0.22% hits; AID 651560;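 active means compounds that cut the enzyme signal by at least half of the control window in the single-dose screen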;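 further: plate controls were DMSO wells with enzyme plus substrate for no effect and substrate without enzyme for full effect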
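material = LMPTP-A | quantity = 0.625 nM enzyme | reagent = OMFP substrate, 400 µM final | buffer or medium = Bis-Tris pH 6.0, DTT, detergent | detection = endpoint fluorescence intensity from OMFP dephosphorylation | dosing = single 20 µM dose | read-out basis = % inhibition relative to no-enzyme and uninhibited control wells | control set = no-enzyme and uninhibited controls | timing = 50 min at room temperature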
DNMT1 block: inhibitors of human DNMT1; P26358; DNMT1 molecular beacon, Hinp1I cleavage, fluorescence; inhibition (reported as % activation of signal), % at 10 µM; 360,000 compounds, 0.83% hits; AID 588458; in the data active means inhibition above about 50%
Scp-1 inhibitor: inhibitors of human Scp-1 phosphatase; Q9GZU7; Recombinant Scp1, phosphopeptide, malachite green phosphate absorbance; inhibition, % at 20 µM; 340,000 compounds, 0.88% hits; AID 493091;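 active means inhibition above about 50% at 20 µM, limit read from the data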;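 further: plate controls were DMSO wells with enzyme for no effect and wells lacking enzyme for full effect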
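Material: truncated SCP-1 phosphatase (76-261aa) / Buffer or medium: 50 mM Tris acetate pH 5.5, 0.005% Tween-20, 10 mM MgCl2 / Compound dosing: one concentration, 20 µM, with 1.0% DMSO / Incubation: 45 min room-temperature reaction, 5 min colour, 30 min stabiliser / Detection: colorimetric free-phosphate detection, absorbance 630 nm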
STEP inh: inhibitors of human striatal-enriched phosphatase STEP | 360,000 compounds, 0.25% hits | inhibition, % at 20 µM | AID 588621 | recombinant STEP, OMFP fluorogenic substrate, fluorescence | P54829;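 active means inhibition at 20 µM, scaled per plate between control wells, above about 37%, limit read from the data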;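 further: 0% = DMSO with enzyme and substrate and 100% = substrate only without enzyme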
Target sequence (P54829 whole entry, looked up): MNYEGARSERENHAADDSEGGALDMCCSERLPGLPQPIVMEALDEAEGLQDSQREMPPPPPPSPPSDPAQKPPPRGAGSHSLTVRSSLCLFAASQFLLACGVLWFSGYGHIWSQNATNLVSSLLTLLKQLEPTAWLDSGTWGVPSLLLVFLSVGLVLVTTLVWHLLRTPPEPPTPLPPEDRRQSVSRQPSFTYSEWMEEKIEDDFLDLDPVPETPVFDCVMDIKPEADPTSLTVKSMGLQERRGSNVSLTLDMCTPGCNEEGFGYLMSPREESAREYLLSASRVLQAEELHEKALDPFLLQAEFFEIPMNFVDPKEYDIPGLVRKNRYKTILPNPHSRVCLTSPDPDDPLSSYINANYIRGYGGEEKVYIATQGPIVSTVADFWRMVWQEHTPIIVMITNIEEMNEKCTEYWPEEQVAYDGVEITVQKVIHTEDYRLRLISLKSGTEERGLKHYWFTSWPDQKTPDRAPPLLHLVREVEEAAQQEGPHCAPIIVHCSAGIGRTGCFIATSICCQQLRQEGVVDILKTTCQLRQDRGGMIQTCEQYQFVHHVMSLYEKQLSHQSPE
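Assay system: isolated STEP enzyme / Timing: 20 min at room temperature, dark / Doses: 20 µM, 1% DMSO / Technique: fluorescence intensity, excitation 480 nm, emission 540 nm / Reagent: fluorogenic phosphatase substrate OMFP at 25 µM final / Measure: percent inhibition scaled to no-enzyme and uninhibited-enzyme controls, plate-pattern corrected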
NadD inh: blocks S. aureus nicotinate mononucleotide adenylyltransferase; AID 602399; 360,000 compounds, 0.78% hits; purified NadD enzyme, colorimetric absorbance read-out; inhibition, % at 20 µM; in the data active means inhibition above about 26%
SUMO1 PPI mod: alters human SUMO1 binding to SIM partners; SUMO1 binding to a labelled peptide, TR-FRET, 1 h; inhibition, % at 20 µM; 360,000 compounds, 0.33% hits; in the data active means inhibition above about 37%
Target sequence (P63165 whole entry, looked up): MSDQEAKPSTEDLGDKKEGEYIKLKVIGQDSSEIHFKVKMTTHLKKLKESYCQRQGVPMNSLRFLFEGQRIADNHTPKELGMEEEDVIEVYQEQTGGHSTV
An asterisk follows results filed as active.

How did Cc1cc(NC(=O)c2ccc(Cl)c([N+](=O)[O-])c2)no1 do in these assays?
LMPTP block: -1; DNMT1 block: -1; Scp-1 inhibitor: 2; STEP inh: -2; NadD inh: 4; SUMO1 PPI mod: -14

Results for Cc1ccc(-n2nc3c(c2NC(=O)c2ccc(S(=O)(=O)N4CCOCC4)cc2)CSC3)c(C)c1 ?
LMPTP block: 0; DNMT1 block: -7; Scp-1 inhibitor: -7; STEP inh: -2; NadD inh: 34*; SUMO1 PPI mod: 0

What do the screens show for `C[C@H](CO)N1C[C@H](C)[C@@H](CN(C)S(=O)(=O)c2ccc(F)cc2)Oc2ccc(NC(=O)Nc3ccccc3)cc2C1=O`?
LMPTP block: 0; DNMT1 block: -5; Scp-1 inhibitor: -4; STEP inh: -2; NadD inh: 12; SUMO1 PPI mod: -1

Results for Cc1ccc(S(=O)(=O)N2CCCOC2CNC(=O)C(=O)NCCCn2ccnc2)cc1 (centres undefined) ?
LMPTP block: -6; DNMT1 block: 2; Scp-1 inhibitor: -1; STEP inh: 0; NadD inh: 1; SUMO1 PPI mod: -1

What do the screens show for `CCC1=NN2C(=N)/C(=C\c3ccc(OCCOc4ccccc4OC)cc3)C(=O)N=C2S1`?
LMPTP block: 0; DNMT1 block: -4; Scp-1 inhibitor: -2; STEP inh: -1; NadD inh: 25*; SUMO1 PPI mod: 11

Results for O=C(O)c1cc(Cl)c2c(c1)[C@@H]1C=CC[C@@H]1[C@H](c1ccc(S(=O)(=O)N3CCOCC3)cc1)N2 ?
LMPTP block: 0; DNMT1 block: 13; Scp-1 inhibitor: 12; STEP inh: 1; NadD inh: 15; SUMO1 PPI mod: 42*

How did O=c1[nH]c2cc(Cl)ccc2n1-c1ccccc1 do in these assays?
LMPTP block: 2; DNMT1 block: 1; Scp-1 inhibitor: -13; STEP inh: -7; NadD inh: -4; SUMO1 PPI mod: 40*

How did Cc1cc(C(=O)Nc2cccc(O)c2)c(C)o1 do in these assays?
LMPTP block: 1; DNMT1 block: -6; Scp-1 inhibitor: 0; STEP inh: 0; NadD inh: 0; SUMO1 PPI mod: 37*

How did COc1ccc(S(=O)(=O)/N=C2/NC(=O)/C(=C\c3ccco3)S2)cc1 do in these assays?
LMPTP block: -1; DNMT1 block: 23; Scp-1 inhibitor: 0; STEP inh: 1; NadD inh: 2; SUMO1 PPI mod: 9

Results for Cc1cc(O)c(C=O)c2c1C(=O)Oc1c(CO)c(O)c3c(c1O2)C(O)OC3=O (centres undefined) ?
LMPTP block: 57*; DNMT1 block: 57*; Scp-1 inhibitor: 77*; STEP inh: 46*; NadD inh: 34*; SUMO1 PPI mod: 103*

What do the screens show for `CCC1(c2ccccc2)NC(=O)N(CC(=O)Nc2ccc3c(c2)CCC3)C1=O` (centres undefined)?
LMPTP block: 2; DNMT1 block: 0; STEP inh: 2; NadD inh: -3; SUMO1 PPI mod: -3

Results for O=C(N/N=C/C(Br)=C/c1ccccc1)c1n[nH]c2c1CCC2 ?
LMPTP block: 4; DNMT1 block: 57*; Scp-1 inhibitor: 6; STEP inh: 1; NadD inh: 30; SUMO1 PPI mod: 0

How did CCOC(=O)N1CCN(CC(O)c2c[nH]c3ccc(OC)cc23)CC1 (centres undefined) do in these assays?
LMPTP block: 0; DNMT1 block: 0; Scp-1 inhibitor: -5; STEP inh: 1; NadD inh: -4; SUMO1 PPI mod: -5

What do the screens show for `CN(c1c[nH]c(=O)[nH]c1=O)C1CCCCC1`?
LMPTP block: 1; DNMT1 block: 1; Scp-1 inhibitor: -1; STEP inh: 0; NadD inh: -6; SUMO1 PPI mod: -3

How did CSc1nc2c(c(=O)[nH]1)C(c1ccccc1Cl)CC(=O)N2 (centres undefined) do in these assays?
LMPTP block: 1; DNMT1 block: 1; Scp-1 inhibitor: -5; STEP inh: -1; NadD inh: 8; SUMO1 PPI mod: 4

How did CCn1c(C)[n+](CC(O)COCC2CC=CCC2)c2ccccc21 (centres undefined) do in these assays?
LMPTP block: 0; DNMT1 block: -1; Scp-1 inhibitor: 86*; STEP inh: -3; NadD inh: 16; SUMO1 PPI mod: 0

How did COc1cccc(Nc2ccc([N+](=O)[O-])c3nonc23)c1 do in these assays?
LMPTP block: 13; DNMT1 block: -9; Scp-1 inhibitor: -5; STEP inh: 8; NadD inh: -1; SUMO1 PPI mod: -80

What do the screens show for `Nc1sc(-c2ccccc2)n[n+]1Cc1cccc2cccnc12`?
LMPTP block: 7; DNMT1 block: -1; Scp-1 inhibitor: -6; STEP inh: 2; NadD inh: -12; SUMO1 PPI mod: -7

Results for CCN(C(=O)CSc1nc2ccc(OC)cc2[nH]1)c1c(N)n(Cc2ccccc2)c(=O)[nH]c1=O ?
LMPTP block: 0; DNMT1 block: 1; Scp-1 inhibitor: -6; STEP inh: 1; NadD inh: -1; SUMO1 PPI mod: 2

What do the screens show for `CC1=NOC(=O)/C1=C\c1ccc(-c2cccc(Cl)c2)o1`?
LMPTP block: 4; DNMT1 block: 57*; Scp-1 inhibitor: -4; STEP inh: 8; NadD inh: 12; SUMO1 PPI mod: 40*

What do the screens show for `Cc1ccc(-c2ccc(/C=C3\SC(N4CCOCC4)=NC3=O)o2)cc1`?
LMPTP block: 3; DNMT1 block: -2; Scp-1 inhibitor: 5; STEP inh: 7; NadD inh: -5; SUMO1 PPI mod: -17

What do the screens show for `Cc1cc(C)c(C(=O)COC(=O)Cn2cnnn2)cc1C`?
LMPTP block: -1; DNMT1 block: 2; Scp-1 inhibitor: 0; STEP inh: 1; NadD inh: -5; SUMO1 PPI mod: 2

What do the screens show for `c1ccc(Cn2nnc3c(N4CCc5ccccc5C4)ncnc32)cc1`?
LMPTP block: 4; DNMT1 block: -5; Scp-1 inhibitor: -1; STEP inh: -2; NadD inh: 0; SUMO1 PPI mod: 2

Results for Cn1cnnc1SCc1ccc(C(=O)N=Nc2c(O)n(Cc3ccc(Cl)cc3)c3ccccc23)cc1 ?
LMPTP block: 11; DNMT1 block: -16; Scp-1 inhibitor: 9; STEP inh: 8; NadD inh: 35*; SUMO1 PPI mod: 9

Results for Cc1ccccc1NC1=C/C(=N\S(=O)(=O)c2ccc(C(=O)O)cc2)c2ccccc2C1=O ?
LMPTP block: 9; DNMT1 block: 72*; Scp-1 inhibitor: 2; STEP inh: 20; NadD inh: 8; SUMO1 PPI mod: 69*

Results for CCN(CC)CCOC(=O)c1ccc(N/C=C(/C#N)c2nc(-c3cc4ccccc4oc3=O)cs2)cc1 ?
LMPTP block: 30; DNMT1 block: 50*; Scp-1 inhibitor: -5; STEP inh: 52*; NadD inh: 25; SUMO1 PPI mod: -63

What do the screens show for `CCCCCSc1ncccc1C(=O)O`?
LMPTP block: -3; DNMT1 block: 1; Scp-1 inhibitor: 3; STEP inh: 2; NadD inh: 0; SUMO1 PPI mod: 9
